Measurements from paper PMC3081976 (Bioorganic & medicinal chemistry letters, 2010).

Assay: Rat pharmacokinetics
Type: in vivo, Sprague-Dawley rats
Settings: Sprague-Dawley, plasma; for clearance: iv, 1 mg/kg
Procedure, shortened: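 Sprague-Dawley rats (n = 3) received the test compound intravenously at 1 mg/kg; a separate oral gavage arm used 2 mg/kg. Blood was sampled at 5, 15, 30 min and 1, 2, 4, 6, 8 h into EDTA tubes and centrifuged to plasma. Plasma proteins were precipitated with acetonitrile and drug was quantified by LC-MS/MS. CL and t1/2 came from noncompartmental analysis.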

| half-life [h] | clearance [mL/min/kg] | Structure (SMILES) |
| --- | --- | --- |
| 1.5 | 6.4 | Cc1nc(C)n(-c2ccc(Nc3cc(-c4nn(C)cc4-c4ccc(F)cc4)ccn3)cc2)n1 [Compound 37] |
| 2.3 | 4.2 | Cc1ccc(-c2ncn(-c3ccc(Nc4cc(-c5ccn(C)n5)c(F)cn4)cc3)n2)cn1 [Compound 20] |
| 6.5 | 0.9 | Cn1ccc(-c2cc(Nc3ccc(-n4cnc(N5CCOCC5)n4)cc3)ncc2Cl)n1 [Compound 16] |
| 1.3 | 9 | Cc1nc(C)n(-c2ccc(Nc3cc(-c4ccn(C)n4)c(Cl)cn3)cc2)n1 [Compound 15] |
| 3.4 | 4 | Cn1ccc(-c2cc(Nc3ccc(-n4cnc(-c5ccccn5)n4)cc3)ncc2F)n1 [Compound 21] |
